Test results as given in ChEMBL document CHEMBL1121557, “Chemistry, pharmacology, and structure-activity relationships with a new type of imidazolines exerting a specific bradycardic action at a cardiac site” (J Med Chem, 1980).
Values after ≈ are worked out from the molar mass of the structure shown.

Tests used:
[1] = Ratio of contractility to atrial rate in isolated guinea pig atria; assay type: functional, Cardiac atrium
How it was run: (§1)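 Ratios of EC30 values from isolated guinea pig atria. Atrial rate was measured in spontaneously beating atria at 37 °C after at least 30 min of equilibration, until rate varied by no more than 5 beats/min. Contractility was measured in left atria driven at 2.5 Hz, 30 °C. Maximal driving frequency was found by stepwise pacing. Compound was added cumulatively, concentration doubled every 10 min.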

[2] = species: Cavia porcellus; test: Evaluated for decrease in contractility in isolated guinea pig atria; assay type: functional
How it was run: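 Electrically driven left guinea pig atria (300–500 g, either sex) in modified Tyrode's gassed 98% O2/2% CO2, 30 °C, 1 g resting tension. Stimulation 3 ms rectangular pulses at 1.5× threshold, 2.5 Hz, after 20 min equilibration. Isometric force in grams. Concentrations added cumulatively, doubled every 10 min, one atrium per experiment. EC30 (30% fall from predrug value) read from curves.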

[3] = species: Cavia porcellus; test: Evaluated for increase in maximal driving frequency in isolated guinea pig atria; assay type: functional
How it was run: (§2)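 Guinea pig left atria in modified Tyrode's gassed 98% O2/2% CO2, 1 g resting tension, driven with 1 ms pulses at 3× threshold. Runs separated by 5 min at 0.5 Hz. Control is the mean of 3 predrug runs; the value is the mean of runs at 5 and 10 min after each cumulative addition, concentration doubled every 10 min. EC30 read from curves.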

[4] = species: Cavia porcellus; test: Evaluated for decrease in spontaneous frequency of atrial rate in isolated guinea pig atria; assay type: functional; conditions: Cardiac atrium
How it was run: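 Atria dissected from guinea pigs of various breeds (300–500 g, either sex) and suspended in modified Tyrode's solution gassed with 98% O2/2% CO2, resting tension 1 g. Spontaneously beating atria at 37 °C, equilibrated at least 30 min until rate stable within 5 beats/min. Drug added cumulatively, concentration doubled every 10 min. EC30 = concentration reducing predrug rate by 30%, read from curves.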

[5] = Partition coefficient (logD7.4); conditions: octanol/water, pH 7.4
[6] = Dissociation constant (pKa); assay type: physicochemical
[7] = system: Rattus norvegicus; test: Dose required to decrease heart rate after iv injection to spinal rats; assay type: functional
How it was run: (§3)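 Male Chbb:THOM rats, 200–250 g, under pentobarbital sodium 50 mg/kg ip, atropine sulfate 1 mg/kg sc, trachea cannulated. Medulla cut at C1, brain destroyed, artificially ventilated. Jugular iv injections given cumulatively, dose doubled every 2 min, 3 doses per animal, top cumulative dose 10 mg/kg. ECG-triggered tachograph heart rate. D150 (dose lowering rate 150 beats/min) read graphically from log dose–response curves; n = 6 rats.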

[8] = species: Rattus norvegicus; test: Evaluated for decreased heart rate in spinal rats, relative activity was determined; assay type: functional; how it was run: as §3
[9] = species: Cavia porcellus; test: Evaluated for decrease in maximal driving frequency in isolated guinea pig atria; assay type: functional; how it was run: as §2
[10] = EC30 ratio of contractility to atrial rate in isolated guinea pig atria; assay type: functional, Cardiac atrium; how it was run: as §1
[11] = EC30 ratio of maximal driving frequency to atrial rate in isolated guinea pig atria; assay type: functional, Cardiac atrium; how it was run: as §1

SMILES | logD [5] | pKa [6] | Ratio [1] | EC30 [2] [µg/mL] | EC30 [3] [µg/mL] | EC30 [4] [µg/mL] | D150 [7] | Relative activity [8] | EC30 [9] [µg/mL] | Ratio [10] | Ratio [11]
C[N+](C)(C)CCOC(N)=O.[Cl-] [CARBACHOL] |  |  | 0.22 | 0.0065 | 0.09 | 0.029 |  |  |  |  | 
N=C(N)N(CC1CC1)c1c(Br)cccc1Br | -0.63 | 11.9 |  |  |  |  | >10 mg/kg | <0.062 |  |  | 
Fc1cccc(C(F)(F)F)c1N(CC1CC1)C1=NCCN1 | -0.95 | 10.7 |  |  |  |  | 1.8 mg/kg | 0.34 |  |  | 
C=CCN(C1=NCCN1)c1c(Cl)cccc1Cl [ALINIDINE] | -1.66 | 10.4 |  |  |  |  | 2.5 mg/kg | 0.25 |  |  | 
C=C(C)CCN(C1=NCCN1)c1c(Br)cccc1Br | 0.02 | 10.9 |  |  |  |  | 1.03 mg/kg | 0.6 |  |  | 
C=C(C)CN(C1=NCCN1)c1c(Br)cccc1Br | -0.66 | 10.7 |  |  |  |  | 2.1 mg/kg | 0.3 |  |  | 
C/C=C/CN(C1=NCCN1)c1c(Br)cccc1Br | -0.49 | 11 |  |  |  |  | 0.7 mg/kg | 0.88 |  |  | 
CN(C1=NCCN1)c1c(Br)cccc1Br |  | 10.7 |  |  |  |  | 1.4 mg/kg |  |  |  | 
COc1ccc(CCN(C)CCCC(C#N)(c2ccc(OC)c(OC)c2)C(C)C)cc1OC (stereo not given) |  |  | 1.2 | 0.24 (≈ 0.528 µM) |  | 0.2 (≈ 0.44 µM) |  |  | 6.5 (≈ 14.3 µM) |  | 
C=C[C@H]1CN2CC[C@H]1C[C@@H]2[C@@H](O)c1ccnc2ccc(OC)cc12 [QUINIDINE] |  |  |  | 62 (≈ 191 µM) |  | 7.2 (≈ 22.2 µM) |  |  | 6.5 (≈ 20 µM) | 8.6 | 0.9
Brc1cccc(Br)c1N(Cc1ccco1)C1=NCCN1 | -0.52 | 10.5 |  |  |  |  | 2.8 mg/kg | 0.22 |  |  | 
Brc1cccc(Br)c1N(Cc1ccccc1)C1=NCCN1 | -0.05 | 10.4 |  |  |  |  | 2.5 mg/kg | 0.25 |  |  | 
C=CCN(C1=NCCN1)c1c(Br)cccc1Br | -0.75 | 10.7 |  |  |  |  | 1.5 mg/kg | 0.41 |  |  | 
Brc1cccc(Br)c1N(Cc1cccs1)C1=NCCN1 | -0.1 | 10.5 |  |  |  |  | 1.9 mg/kg | 0.33 |  |  | 
C=CCCN(C1=NCCN1)c1c(Br)cccc1Br | -0.63 | 11.2 |  |  |  |  | 1 mg/kg | 0.62 |  |  | 
CC(C)=CCN(C1=NCCN1)c1c(Br)cccc1Br | -0.14 | 10.8 |  |  |  |  | 3.5 mg/kg | 0.18 |  |  | 
C#CCN(C1=NCCN1)c1c(Br)cccc1Br | -0.18 | 10.1 |  |  |  |  | 1.25 mg/kg | 0.5 |  |  | 
Brc1ccc(N(CC2CC2)C2=NCCN2)cc1Br |  |  |  |  |  |  | >>10 mg kg-1 | <<0.062 |  |  | 

Second part, led by results:

logD [5] | pKa [6] | SMILES | Ratio [1] | EC30 [2] [µg/mL] | EC30 [3] [µg/mL] | EC30 [4] [µg/mL] | D150 [7] | Relative activity [8] | EC30 [9] [µg/mL] | Ratio [10] | Ratio [11]
-0.82 | 11.2 | CC(C)N(C1=NCCN1)c1c(Br)cccc1Br |  |  |  |  | 2.3 mg/kg | 0.27 |  |  | 
-0.31 | 11.2 | Brc1ccc(N(CC2CC2)C2=NCCN2)c(Br)c1 |  |  |  |  | 10 mg/kg | 0.062 |  |  | 
-0.99 | 11.3 | Cc1cccc(Cl)c1N(CC1CC1)C1=NCCN1 |  |  |  |  | 1.85 mg/kg | 0.34 |  |  | 
-2.5 | 11 | CCCCN(C1=NCCN1)c1c(Br)cccc1Br |  |  |  |  | 1.35 mg/kg | 0.46 |  |  | 
-1.01 | 11.1 | CCN(C1=NCCN1)c1c(Br)cccc1Br |  |  |  |  | 0.75 mg/kg | 0.83 |  |  | 
-1.03 | 12.4 | Brc1cccc(Br)c1N(CC1CC1)C1=NCCCN1 |  |  |  |  | 1.1 mg/kg | 0.56 |  |  | 
-0.79 | 10.8 | Clc1cccc(Br)c1N(CC1CC1)C1=NCCN1 |  |  |  |  | 0.42 mg/kg | 1.48 |  |  | 
0.27 | 11.2 | Brc1cccc(Br)c1N(CC1CCCCC1)C1=NCCN1 |  |  |  |  | 6.5 mg/kg | 0.095 |  |  | 
-1.41 | 10.3 | Fc1cccc(F)c1N(CC1CC1)C1=NCCN1 |  |  |  |  | 4.8 mg/kg | 0.13 |  |  | 
-1.03 | 10.7 | Fc1cccc(Br)c1N(CC1CC1)C1=NCCN1 |  |  |  |  | 1.5 mg/kg | 0.41 |  |  | 
-0.55 | 11 | CCCN(C1=NCCN1)c1c(Br)cccc1Br |  |  |  |  | 0.65 mg/kg | 0.95 |  |  | 
-1.3 | 11.2 | Brc1ccccc1N(CC1CC1)C1=NCCN1 |  |  |  |  | 4.4 mg/kg | 0.14 |  |  | 
-1.12 | 10.9 | Brc1cccc(Br)c1N(CC1CC1)C1=NCCN1 |  | 95 (≈ 255 µM) |  | 0.65 (≈ 1.74 µM) | 0.62 mg/kg | 1 | 12 (≈ 32.2 µM) | 146 | 18
0.32 | 11 | CCCCCN(C1=NCCN1)c1c(Br)cccc1Br |  |  |  |  | 1.6 mg/kg | 0.39 |  |  | 
-0.52 | 11 | Brc1ccc(Br)c(N(CC2CC2)C2=NCCN2)c1 |  |  |  |  | 5 mg/kg | 0.12 |  |  | 
-0.06 | 10.9 | Brc1cccc(Br)c1N(CC1CCC1)C1=NCCN1 |  |  |  |  | 1.2 mg/kg | 0.52 |  |  | 
-0.41 | 11.1 | Brc1cccc(N(CC2CC2)C2=NCCN2)c1Br |  |  |  |  | 7.5 mg/kg | 0.083 |  |  | 
0.16 | 10.9 | CC(C)CCN(C1=NCCN1)c1c(Br)cccc1Br |  |  |  |  | 1.3 mg/kg | 0.48 |  |  | 
-0.98 | 10.8 | Fc1cccc(Cl)c1N(CC1CC1)C1=NCCN1 |  |  |  |  | 0.74 mg/kg | 0.84 |  |  | 
-0.64 | 11 | CC(C)CN(C1=NCCN1)c1c(Br)cccc1Br |  |  |  |  | 1.35 mg/kg | 0.46 |  |  | 
0.32 | 10.9 | Brc1cccc(Br)c1N(CC1CCCC1)C1=NCCN1 |  |  |  |  | 1.3 mg/kg | 0.48 |  |  | 
0.14 | 11.3 | Brc1cccc(Br)c1N(C1=NCCN1)C1CCCCC1 |  |  |  |  | 2.6 mg/kg | 0.24 |  |  | 
-0.92 | 10.9 | Clc1cccc(Cl)c1N(CC1CC1)C1=NCCN1 |  |  |  |  | 0.65 mg/kg | 0.95 |  |  | 
-0.29 | 11.2 | Brc1cccc(Br)c1N(C1=NCCN1)C1CCCC1 |  |  |  |  | 1 mg/kg | 0.62 |  |  | 
